Rows were chosen to be rich in hits. Some 0.79% of all compounds tested hit in one or more screens of this group.
PKA-R2B activ: activators of human PKA-R2B complex. P22694+P31323. PKA-R2B holoenzyme dissociation, Cy5-IP20 fluorescence polarization; R2B truncated from residue 108, S112A mutant; 0% DMSO only, 100% 113 µM cGMP. activation, % at 11.4 µM. actives 0.079% (n = 340,000). AID 504700;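 active = activation above a cutoff set at the mean over all compounds plus 3 SD, cut at about 18% in these data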;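 note: higher means more holoenzyme dissociation and a rise in polarization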
UCH37 DUB inh: human UCH37 deubiquitinating enzyme inhibition. purified proteasome/UCH37, Ub-AMC cleavage fluorescence. inhibition, % (test concentration not listed). actives 0.33% (n = 330,000);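 active = mean inhibition over replicate wells above about 20%, limit read from the data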
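Assay system: Proteasome-bound UCH37. Buffer or medium: pH 7.4 Tris-HCl (50 mM) with ovalbumin, ATP-MgCl2, DTT. Incubation: 30 min preincubation with enzyme, 25 min cleavage at room temperature. Measured by: fluorescence, ex 355 nm, em 460 nm. Read-out basis: percent inhibition. Control set: wells without proteasome as full block, compound-free enzyme plus substrate as uninhibited.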
Rin1-Abl PPI inh: human Rin1-Abl interaction inhibition; P00519+Q13671; TR-FRET Rin1/Abl binding, biochemical; inhibition, % at 7.35 µM; actives 0.4% (n = 360,000); in the data active = inhibition above about 5%, passing the limit was not always enough
PKA-R1A activ: PKA-R1A complex activation; actives 0.083% (n = 340,000); P00514+P68181; activation, % at 11.4 µM; PKA-R1A dissociation, Cy5-IP20 fluorescence polarization; scaled: DMSO 0%, 113 µM cGMP 100%;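 active = percent activation above the mean of all tested compounds plus 3 SD, cut at about 19% in these data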;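 note: higher means more PKAc released from R1A so a rise in polarization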
Rin1 Abl conf: Rin1-Abl interaction inhibition confirmation | AID 602124 | actives 49% (n = 1,300) | TR-FRET Rin1-Abl binding, purified proteins | shares compounds with Rin1-Abl PPI inh | inhibition, % at 7.35 µM
GFP quench-1: counter-screen for Rin1-Abl inhibitors: GFP fluorescence quenchers; AID 602125; shares compounds with Rin1-Abl PPI inh; inhibition, % at 6.75 µM; inhibitors/quenchers counterscreen; actives 8.5% (n = 1,300);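 note: ABL1-eGFP fusion protein alone without its partner RIN1-SBP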
GFP quench dose: quenches GFP in dose response, Rin1-Abl counter-screen; 230 tested, under 10 active; shares compounds with Rin1-Abl PPI inh; AID 602182; IC50, µM; GFP fluorescence interference/quenching counterscreen; call rule not given here;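 note: ABL1-eGFP fusion protein alone without its RIN1 binding partner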
GFP quench-2: GFP quenching artifact for Rin1-Abl inhibitor hits | GFP fluorescence quenching counterscreen, biochemical | shares compounds with Rin1-Abl PPI inh | IC50, µM | 25 tested, under 10 active | AID 602397; call rule not given here
A number is an active result; 0 = inactive; - = not tested or not shown. Cut-off read from the data, not from the text of the source, unless noted: active = inhibition above about 6.5%; inactive = the rest.

SMILES	PKA-R2B activ	UCH37 DUB inh	Rin1-Abl PPI inh	PKA-R1A activ	Rin1 Abl conf	GFP quench-1	others
COc1ccc(Cn2c(=O)[nH]c3cc(C(=O)NC4CCN(Cc5ccccc5)CC4)ccc32)cc1	0	0	12	0	16	0
CC(=O)Nc1ccc(NC(=O)C2CCN(C(=O)c3cccs3)CC2)cc1	0	0	46.8	0	71.0	0	GFP quench dose=0;GFP quench-2=0
COc1ccc(S(=O)(=O)N(C)C[C@H]2Oc3ccc(NC(=O)CCC(F)(F)F)cc3C(=O)N([C@H](C)CO)C[C@@H]2C)cc1	0	0	16	0	15	0
CC(=O)c1ccc(NC(=O)Nc2ccc(S(=O)(=O)N3CCCC3)cc2)cc1	0	0	15.4	0	10.9	0
O=C(c1ncn(Cc2ccccc2)c1C(=O)N1CCN(c2ccccc2)CC1)N1CCN(c2ccccc2)CC1	0	0	0	0	-	-
CN(C)c1ncnc2c1ncn2[C@H]1CN(Cc2ccc(Cl)cc2)C[C@@H](CO)O1	-	-	6.9	-	0	0
COc1ccc(-n2ncc3c(N4CCCCC4)ncnc32)cc1	0	0	6.1	0	0	0
CN(CC(=O)Nc1cc(S(=O)(=O)N2CCOCC2)ccc1Cl)C1CCS(=O)(=O)C1 (stereo not given)	0	0	9.4	0	0	0
COc1ccc2oc(C(=O)NCC(c3ccco3)N(C)C)c(C)c2c1 (stereo not given)	0	0	40	0	45	0	GFP quench dose=0;GFP quench-2=0
Cc1cc(NN=Cc2ccc3c(c2)OCO3)nc2ccccc12	-	0	-	-	-	-
COc1cc(S(=O)(=O)Nc2ccccc2)ccc1NC=O	0	0	5.4	0	0	0
O=C(c1cccs1)N1CCN(S(=O)(=O)c2ccc(F)cc2)CC1	-	0	-	-	-	-
COc1cc(C(=O)N2CCSCC2)ccc1OC1CCN(C(C)=O)CC1	0	0	0	0	-	-
O=C(c1cc(COc2cccc3cccnc23)on1)N1CCC[C@H]1CO	0	-	54	0	50	0	GFP quench dose=0;GFP quench-2=0
O=[N+]([O-])c1ccc(Oc2ccc(S(=O)(=O)Nc3ccccc3)cc2)cc1	0	0	0	0	-	-
COc1cc(/C=C2\C(=O)N(c3ccccc3)N=C2C)ccc1Oc1ccc([N+](=O)[O-])cc1[N+](=O)[O-]	0	0	0	0	-	-
COc1cc(C(=O)OCC(=O)c2ccc(S(=O)(=O)N3CCCCC3)cc2)cc(OC)c1OC	0	0	0	0	-	-
COc1cccc(C=NNc2ccc(S(=O)(=O)Nc3ccccc3C(=O)O)cc2[N+](=O)[O-])c1O	-	0	-	-	-	-
Cc1noc(C)c1S(=O)(=O)N(C)C[C@H]1Oc2ccc(NC(=O)Cc3ccccc3)cc2C(=O)N([C@H](C)CO)C[C@@H]1C	0	0	0	0	-	-
S=C(NCCN1CCCCC1)Nc1ccc(Br)cc1	0	0	0	0	-	-
CNC(=O)CSc1nnc(-c2cccnc2)n1-c1ccc(C)cc1	0	0	0	0	-	-
COCCC1CCCCN1C(=O)c1ccc(OC2CCN(C(C)=O)CC2)c(OC)c1 (stereo not given)	0	0	13	0	0	0
O=C(Cc1cnn(-c2ccccc2)c1)c1ccc(O)c(O)c1O	0	0	13	0	0	11
Cc1nc2ccccc2n1S(=O)(=O)c1cc(C(=O)O)ccc1Cl	0	0	8.3	0	0	0
CC(C)(C)c1ccc(-c2n[nH]c(=S)n2CCCN2CCOCC2)cc1	0	0	8.7	0	7.6	0
SMILES	PKA-R2B activ	UCH37 DUB inh	Rin1-Abl PPI inh	PKA-R1A activ	Rin1 Abl conf	GFP quench-1	others
Nc1nnnn1N=Cc1cccc(OCc2ccccc2Cl)c1	-	0	-	-	-	-
COc1ccc(OC)c(NC(=O)COc2ccc(S(=O)(=O)NC(C)C)cc2)c1	0	0	7.4	0	0	0
Cn1nc(C(=O)NNC(=O)c2ccccc2Br)c2ccccc2c1=O	0	0	0	0	-	-
CN1CCN(c2ccc(CNC(=O)C3(C)Cc4c(-c5ccc(C(N)=O)cc5)ccnc4O3)cc2)CC1 (stereo not given)	-	-	0	-	-	-
C1CCc2nc3c(nc2C1)CCCC3	0	0	0	0	-	-
CCCCn1c(NS(=O)(=O)c2ccccc2)c(S(=O)(=O)c2ccc(C)cc2)c2nc3ccccc3nc21	0	0	22	0	11	0
CCCc1c(C(=O)Nc2cc(C)on2)cnn1-c1ccccc1	0	0	8.7	0	0	0
NS(=O)(=O)c1ccc(NC(=O)COc2ncnc3c2cnn3-c2ccccc2)cc1	0	0	5.5	0	0	0
CC(C)NC(=O)Nc1ccc2c(c1)C(=O)N([C@@H](C)CO)C[C@@H](C)[C@@H](CN(C)S(=O)(=O)c1ccc(F)cc1)O2	0	0	0	0	-	-
Nc1cc(=O)[nH]c(SCC(=O)Nc2ccc3c(c2)CCC3)n1	0	0	0	0	-	-
COc1ccc(NC(=O)N(C)C[C@H]2Oc3ccc(NC(=O)Cc4ccccc4)cc3C(=O)N([C@H](C)CO)C[C@@H]2C)cc1	0	0	0	0	-	-
c1ccc(CSc2nnc([C@@H]3CCCN3)o2)cc1	0	0	0	0	-	-
CSc1ncccc1C(=O)OCC(=O)NC1CCCC1	0	0	0	0	-	-
Cc1nn2c(-c3ccco3)nnc2c2ccccc12	0	0	10	0	14	0
CC(NC(=O)/C(C#N)=C/c1ccc([N+](=O)[O-])o1)c1ccccc1 (stereo not given)	0	-	0	0	-	-
O=C(Nc1ccc(NC(=O)c2ccccc2Br)cc1)c1ccccc1	0	0	0	0	-	-
CCN(CC)c1ccc(/C=C(/C#N)C(=O)NCc2ccccc2)o1	0	0	0	0	-	-
Nc1nonc1-c1nc2ccccc2n1CC(=O)N/N=C/c1ccc(-c2ccccc2C(=O)O)o1	0	-	0	0	-	-
CC/C(=N\NC(=S)Nc1ccc(OC)cc1)c1ccc(OC(F)F)cc1	0	-	0	0	-	-
O=S(=O)(c1ccccc1)N1CCN(Cc2c(O)ccc3ccccc23)CC1	0	0	0	0	-	-
O=C1/C(=C/c2cccnc2)Oc2cc(OS(=O)(=O)c3ccc(Cl)cc3)ccc21	0	0	0	0	-	-
COC(=O)c1ccc(COC(=O)C23CC4CC(CC(O)(C4)C2)C3)o1	0	0	20	0	17	0	GFP quench dose=0
Cc1ccccc1C(=O)N1CCC(C(=O)Nc2ccccc2N2CCCC2)CC1	0	0	0	0	-	-
CN(C)CCCNC(=O)c1ccc(-c2cc(O)c3ncccc3c2)cc1	0	0	25	0	31	19
COc1cccc(NS(=O)(=O)c2ccc3c(c2)C2C=CCC2C(c2ccc(C(=O)O)cc2)N3)c1 (stereo not given)	0	0	12	0	0	7.1
